Results as given in ChEMBL document CHEMBL2177043, “HIV-1 X4 activities of polycationic "viologen" based dendrimers by interaction with the chemokine receptor CXCR4: study of structure-activity relationship” (J Med Chem, 2012).
Active and inactive are the calls of the source. The calls are words filed in the database; no cut-off is given here.

Tests used:
[1] = Cytotoxicity against human PBMC cells by MTT assay; format: cell-based
[2] = biological target: T1, C-X-C chemokine receptor type 4 (Homo sapiens, UniProt P61073); assay: Inhibition of CXCL-12'AF647 binding to CXCR4 in human SUPT1 cells incubated for 15 mins by FACS; format: cell-based
T1 sequence (P61073 whole entry): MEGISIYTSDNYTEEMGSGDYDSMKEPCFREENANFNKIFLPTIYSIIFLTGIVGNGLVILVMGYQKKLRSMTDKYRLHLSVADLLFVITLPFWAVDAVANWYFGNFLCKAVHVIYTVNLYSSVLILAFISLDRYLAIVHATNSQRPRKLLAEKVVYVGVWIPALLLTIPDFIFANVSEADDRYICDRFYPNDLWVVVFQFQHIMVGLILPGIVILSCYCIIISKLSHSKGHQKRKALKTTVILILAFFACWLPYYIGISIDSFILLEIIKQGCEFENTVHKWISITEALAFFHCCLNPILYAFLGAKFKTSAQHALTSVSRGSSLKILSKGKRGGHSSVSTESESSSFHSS
Outline: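 SupT1 cells (high CXCR4) washed, then incubated 15 min at room temperature with compounds at varied concentrations in HBSS containing 20 mM HEPES and 0.2% BSA, pH 7.4. CXCL12-AF647 added at 25 ng/mL final for 30 min at room temperature. Cells washed, fixed in 1% paraformaldehyde, and read by flow cytometry on FL4.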

[3] = system: Human immunodeficiency virus 1; assay: Antiviral activity against X4 HIV1 NL4.3 infected in human MT4 cells assessed as inhibition of viral replication pre-incubated for 30 mins […]; format: functional, organism-based; conditions: Human immunodeficiency virus 1, NL4.3, MT4
[4] = biological target: T1, C-X-C chemokine receptor type 4; assay: Inhibition of anti-CXCR4 mAbs clone 173 binding to CXCR4 in human SUPT1 cells incubated for 30 mins by FACS
[5] = Cytotoxicity against human MT4 cells by MTT assay; format: cell-based
[6] = biological target: T1, C-X-C chemokine receptor type 4; assay: Inhibition of anti-CXCR4 mAbs clone 12G5 binding to CXCR4 in human SUPT1 cells incubated for 30 mins by FACS
[7] = biological target: T2, C-C chemokine receptor type 5 (Homo sapiens, UniProt P51681); assay: Antagonist activity against CCR5 expressed in U87.CD4.CCR5 cells assessed as inhibition of CCL3L1-induced calcium signaling incubated for 10 mins by FLIPR; format: functional, cell-based
T2 sequence (P51681 whole entry, looked up): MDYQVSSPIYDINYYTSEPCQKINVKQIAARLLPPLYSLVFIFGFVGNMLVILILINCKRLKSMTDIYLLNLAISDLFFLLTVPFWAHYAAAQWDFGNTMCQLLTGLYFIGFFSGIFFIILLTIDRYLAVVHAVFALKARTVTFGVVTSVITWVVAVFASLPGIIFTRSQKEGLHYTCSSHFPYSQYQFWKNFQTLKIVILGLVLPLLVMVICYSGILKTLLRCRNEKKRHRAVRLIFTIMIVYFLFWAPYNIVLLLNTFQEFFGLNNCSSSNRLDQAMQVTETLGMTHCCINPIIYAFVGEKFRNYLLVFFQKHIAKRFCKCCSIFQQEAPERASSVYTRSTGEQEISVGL
Outline: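 U87.CD4.CCR5 cells seeded at 2 × 10⁴/well on 0.2% gelatin the day before, loaded with 4 μM Fluo-3 AM for 45 min at 37 °C, washed, then preincubated with compounds at varied concentrations in assay buffer for 10 min at 37 °C. Stimulated with 10 ng/mL LD78β (CCL3L1); Ca²⁺ flux recorded by FLIPR.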

[8] = biological target: T1, C-X-C chemokine receptor type 4; assay: Agonist activity against CXCR4 expressed in U87.CD.CXCR4 cells assessed as stimulation of calcium signaling incubated for 10 mins by FLIPR; format: functional, cell-based
Outline: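 U87.CD4 cells stably carrying CXCR4 or CCR5, trypsinized and seeded at 2 × 10⁴ cells/well on 0.2% gelatin the day before. Loaded with Fluo-3 AM (4 μM, 45 min, 37 °C), washed, then exposed to test agents alone at varied concentrations in assay buffer for 10 min at 37 °C. Cytosolic Ca²⁺ rise monitored over time by FLIPR to detect any agonist-triggered signal.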

[9] = biological target: T1, C-X-C chemokine receptor type 4; assay: Inhibition of anti-CXCR4 mAbs clone 1D9 binding to CXCR4 in human SUPT1 cells incubated for 30 mins by FACS
[10] = biological target: T2, C-C chemokine receptor type 5; assay: Antagonist activity against CCR5 expressed in U87.CD4.CCR5 cells assessed as inhibition of CCL3L1-induced calcium signaling incubated for 10 mins by FLIPR
[11] = biological target: T2, C-C chemokine receptor type 5; assay: Agonist activity against CCR5 expressed in U87.CD4.CCR5 cells assessed as stimulation of calcium signaling incubated for 10 mins by FLIPR
[12] = system: Human immunodeficiency virus 1; assay: Antiviral activity against X4 HIV1 NL4.3 infected in human PBMC assessed as inhibition of viral replication pre-incubated for 30 mins measured 5 days post infection by MTT assay; format: functional, organism-based; conditions: Human immunodeficiency virus 1, NL4.3
Outline: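 Human PBMC infected with HIV-1 NL4.3. IC₅₀ is the concentration inhibiting viral replication by 50%, averaged over two independent experiments. Cytotoxicity (CC₅₀, 50% loss of PBMC viability) evaluated in the same assay.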

[13] = biological target: T1, C-X-C chemokine receptor type 4; assay: Antagonist activity against CXCR4 expressed in U87.CD.CXCR4 cells assessed as inhibition of CXCL12-induced calcium signaling incubated for 10 mins by FLIPR; format: functional, cell-based
Outline: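 U87.CD4.CXCR4 cells seeded at 2 × 10⁴/well on 0.2% gelatin the day before, loaded with 4 μM Fluo-3 AM for 45 min at 37 °C, washed, then preincubated with compounds at varied concentrations in assay buffer for 10 min at 37 °C. Challenged with 25 ng/mL CXCL12; Ca²⁺ flux followed over time by FLIPR.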

Compound	CC50 [1] [mg/L]	IC50 [2] [µM]	IC50 [3] [mg/L]	IC50 [4] [µM]	inhibition [4]	CC50 [5] [mg/L]	IC50 [6] [µM]	inhibition [6]	IC50 [7] [µM]	Activity [8]	IC50 [9] [µM]	inhibition [9]	inhibition [10]	Activity [11]	IC50 [12] [mg/L]	IC50 [13] [µM]	inhibition [13]
CC[n+]1ccc(-c2cc[n+](Cc3cc(C[n+]4ccc(-c5cc[n+](CC)cc5)cc4)cc(-[n+]4ccc(-c5cc[n+](-c6cc(C[n+]7ccc(-c8cc[n+](CC)cc8)cc7)cc(C[n+]7ccc(-c8cc[n+](CC)cc8)cc7)c6)cc5)cc4)c3)cc2)cc1.F[P-](F)(F)(F)(F)F.F[P-](F)(F)(F)(F)F.F[P-](F)(F)(F)(F)F.F[P-](F)(F)(F)(F)F.F[P-](F)(F)(F)(F)F.F[P-](F)(F)(F)(F)F.F[P-](F)(F)(F)(F)F.F[P-](F)(F)(F)(F)F.F[P-](F)(F)(F)(F)F.F[P-](F)(F)(F)(F)F	> 100	5.8	1.1	0.544	Dose-dependent effect	> 100	0.768	Dose-dependent effect	> 39.2	inactive	3.36	Dose-dependent effect	Dose-dependent effect	inactive	5.6	24	Dose-dependent effect
Cc1cn(CCC[n+]2ccc(-c3cc[n+](Cc4cc(C[n+]5ccc(-c6cc[n+](CCCn7cc(C)c(=O)[nH]c7=O)cc6)cc5)cc(-[n+]5ccc(-c6cc[n+](-c7cc(C[n+]8ccc(-c9cc[n+](CCCn%10cc(C)c(=O)[nH]c%10=O)cc9)cc8)cc(C[n+]8ccc(-c9cc[n+](CCCn%10cc(C)c(=O)[nH]c%10=O)cc9)cc8)c7)cc6)cc5)c4)cc3)cc2)c(=O)[nH]c1=O.F[P-](F)(F)(F)(F)F.F[P-](F)(F)(F)(F)F.F[P-](F)(F)(F)(F)F.F[P-](F)(F)(F)(F)F.F[P-](F)(F)(F)(F)F.F[P-](F)(F)(F)(F)F.F[P-](F)(F)(F)(F)F.F[P-](F)(F)(F)(F)F.F[P-](F)(F)(F)(F)F.F[P-](F)(F)(F)(F)F	> 100	3.4	2.4	0.66	Dose-dependent effect	> 100	0.724	Dose-dependent effect	> 32.2	inactive	3.08	Dose-dependent effect	Dose-dependent effect	inactive	4.62	21	Dose-dependent effect
CC[n+]1ccc(-c2cc[n+](Cc3cc(C[n+]4ccc(-c5cc[n+](CC)cc5)cc4)cc(C[n+]4ccc(-c5cc[n+](Cc6cc(C[n+]7ccc(-c8cc[n+](Cc9cc(C[n+]%10ccc(-c%11cc[n+](CC)cc%11)cc%10)cc(C[n+]%10ccc(-c%11cc[n+](CC)cc%11)cc%10)c9)cc8)cc7)cc(C[n+]7ccc(-c8cc[n+](Cc9cc(C[n+]%10ccc(-c%11cc[n+](Cc%12cc(C[n+]%13ccc(-c%14cc[n+](Cc%15cc(C[n+]%16ccc(-c%17cc[n+](CC)cc%17)cc%16)cc(C[n+]%16ccc(-c%17cc[n+](CC)cc%17)cc%16)c%15)cc%14)cc%13)cc(C[n+]%13ccc(-c%14cc[n+](Cc%15cc(C[n+]%16ccc(-c%17cc[n+](CC)cc%17)cc%16)cc(C[n+]%16ccc(-c%17cc[n+](CC)cc%17)cc%16)c%15)cc%14)cc%13)c%12)cc%11)cc%10)cc(C[n+]%10ccc(-c%11cc[n+](Cc%12cc(C[n+]%13ccc(-c%14cc[n+](Cc%15cc(C[n+]%16ccc(-c%17cc[n+](CC)cc%17)cc%16)cc(C[n+]%16ccc(-c%17cc[n+](CC)cc%17)cc%16)c%15)cc%14)cc%13)cc(C[n+]%13ccc(-c%14cc[n+](Cc%15cc(C[n+]%16ccc(-c%17cc[n+](CC)cc%17)cc%16)cc(C[n+]%16ccc(-c%17cc[n+](CC)cc%17)cc%16)c%15)cc%14)cc%13)c%12)cc%11)cc%10)c9)cc8)cc7)c6)cc5)cc4)c3)cc2)cc1.F[P-](F)(F)(F)(F)F.F[P-](F)(F)(F)(F)F.F[P-](F)(F)(F)(F)F.F[P-](F)(F)(F)(F)F.F[P-](F)(F)(F)(F)F.F[P-](F)(F)(F)(F)F.F[P-](F)(F)(F)(F)F.F[P-](F)(F)(F)(F)F.F[P-](F)(F)(F)(F)F.F[P-](F)(F)(F)(F)F.F[P-](F)(F)(F)(F)F.F[P-](F)(F)(F)(F)F.F[P-](F)(F)(F)(F)F.F[P-](F)(F)(F)(F)F.F[P-](F)(F)(F)(F)F.F[P-](F)(F)(F)(F)F.F[P-](F)(F)(F)(F)F.F[P-](F)(F)(F)(F)F.F[P-](F)(F)(F)(F)F.F[P-](F)(F)(F)(F)F.F[P-](F)(F)(F)(F)F.F[P-](F)(F)(F)(F)F.F[P-](F)(F)(F)(F)F.F[P-](F)(F)(F)(F)F.F[P-](F)(F)(F)(F)F.F[P-](F)(F)(F)(F)F.F[P-](F)(F)(F)(F)F.F[P-](F)(F)(F)(F)F.F[P-](F)(F)(F)(F)F.F[P-](F)(F)(F)(F)F.F[P-](F)(F)(F)(F)F.F[P-](F)(F)(F)(F)F.F[P-](F)(F)(F)(F)F.F[P-](F)(F)(F)(F)F.F[P-](F)(F)(F)(F)F.F[P-](F)(F)(F)(F)F.F[P-](F)(F)(F)(F)F.F[P-](F)(F)(F)(F)F.F[P-](F)(F)(F)(F)F.F[P-](F)(F)(F)(F)F.F[P-](F)(F)(F)(F)F.F[P-](F)(F)(F)(F)F	20	0.101	1.4	0.108	Dose-dependent effect	9	0.111	Dose-dependent effect	0.542	inactive	0.18	Dose-dependent effect	Dose-dependent effect	inactive	1.07	0.0891	Dose-dependent effect
